Results: ChEMBL document CHEMBL3046214, “Friedelane triterpenes from Celastrus vulcanicola as photosynthetic inhibitors” (J Agric Food Chem, 2010)
pIC50: −log10 of the molar value. The source made the active and inactive calls. The rule behind the calls is not given here.

How the values were obtained:
Spinacia oleracea [1] = test: Inhibition of photophosphorylation in Spinacia oleracea (spinach) leaves chloroplasts by titrimetry; format: functional
In short: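 Intact spinach chloroplasts (20 μg Chl/mL) were osmotically broken in 3 mL of weakly buffered medium: 100 mM sorbitol, 10 mM KCl, 5 mM MgCl2, 0.5 mM KCN, 1 mM tricine-KOH pH 8.0, 50 μM MV and 1 mM ADP. ATP synthesis was taken from the medium alkalization rate in the linear part of illumination, calibrated by HCl back-titration, as μmol ATP (mg Chl)-1 h-1. I50 was obtained from concentration-activity plots; three replicates.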

Spinacia oleracea [2] = test: Increase in Magnesium-transporting ATPase activity in Spinacia oleracea (spinach) leaves chloroplasts thylakoids at 3 mM
In short: (§1)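 Spinach chloroplasts were isolated in 350 mM sorbitol, 5 mM ascorbate, 20 mM MES pH 6.5, centrifuged at 3000g for 60 s, washed, and resuspended in 35 mM HEPES pH 7.6. Light-triggered Mg2+-ATPase activity of thylakoid membranes was measured as released inorganic phosphate. Ammonium chloride served as positive control.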

Spinacia oleracea [3] = test: Increase in Magnesium-transporting ATPase activity in Spinacia oleracea (spinach) leaves chloroplasts thylakoids at 2 mM; in short: as §1
Spinacia oleracea [4] = test: Increase in Magnesium-transporting ATPase activity in Spinacia oleracea (spinach) leaves chloroplasts thylakoids at 1 mM; in short: as §1
Physalis ixocarpa [5] = test: Inhibition of photosynthetic efficiency in Physalis ixocarpa intact leaves assessed as effect on OJIP transients at 100 uM measured 24 hr post compound application; format: functional, organism-based
In short: (§2)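 P. ixocarpa plants sprayed 15 days after emergence (greenhouse, 25-30 °C; 20 mM DMSO stock diluted into 0.05% Tween-20; vehicle-sprayed controls). Leaves dark-adapted 15 min, then excited with 650 nm red LED light at 3000 μmol photons m-2 s-1. Chl a OJIP transients recorded with a Handy PEA at room temperature. PI(abs) is normalized to control; K-, J- and I-bands come from variable fluorescence difference curves; five replicates.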

Spinacia oleracea [6] = test: Inhibition of basal electron transport from water to MV in Spinacia oleracea (spinach) leaves chloroplasts up to 300 uM using Clark type electrode system based method; format: functional, organism-based
[7] = target: Photosystem II protein D1 (Spinacia oleracea) (UniProt P69560); test: Inhibition of uncoupled photosystem II electron transport and partial reactions in Spinacia oleracea (spinach) leaves assessed as electron transport rate from water to DCPIP at 300 uM measured per mg of chlorophyll relative to untreated control; design: scale not given: the % may be the effect or the level left
Physalis ixocarpa [8] = test: Effect on photosynthetic efficiency in Physalis ixocarpa intact leaves assessed as increase in PI(abs) level at 100 uM measured 72 hr post compound application; format: functional; settings: in the assay text read “at 200 uM” for “at 100 uM”; in short: as §2
Spinacia oleracea [9] = test: Inhibition of uncoupled electron transport from water to MV in Spinacia oleracea (spinach) leaves chloroplasts up to 300 uM using Clark type electrode system based method; format: functional, organism-based
In short: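 Water-to-MV electron transport measured with a Clark electrode in the basal medium (20 μg Chl/mL, 50 μM MV, 15 mM tricine-KOH pH 8.0, 1 min illumination), with 6 mM NH4Cl added as uncoupler.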

Spinacia oleracea [10] = test: Effect on photosynthesis efficiency in Spinacia oleracea (spinach) leaves freshly lysed chloroplasts assessed as change in chlorophyll a fluorescence at 150 to 450 uM; format: functional
In short: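 Freshly lysed spinach thylakoids (20 μg Chl) were placed on filter paper with a dot-blot apparatus and dipped in 3 mL basal electron transport medium without MV, containing compound. After 5 min dark adaptation, fluorescence was excited with 3000 μmol m-2 s-1 650 nm LED light (2 s pulse) at room temperature. Wt = (Ft−F0)/(FJ−F0), difference from control used for K-band; five replicates.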

[11] = target: Photosystem II protein D1 (Spinacia oleracea) (UniProt P69560); test: Inhibition of uncoupled photosystem II electron transport and partial reactions in Spinacia oleracea (spinach) leaves assessed as electron transport rate from water to DCPIP at 50 uM measured per mg of chlorophyll relative to untreated control; design: scale not given: the % may be the effect or the level left
[12] = target: Photosystem II protein D1 (Spinacia oleracea) (UniProt P69560); test: Inhibition of uncoupled photosystem II electron transport and partial reactions in Spinacia oleracea (spinach) leaves assessed as electron transport rate from water to SiMo at 200 uM measured per mg of chlorophyll relative to untreated control; design: scale not given: the % may be the effect or the level left
In short: (§3)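 Uncoupled partial PSII reaction from water to silicomolybdate, run in the PSII medium (sorbitol, KCl, MgCl2, KCN, 15 mM tricine-KOH pH 8.0, 6 mM NH4Cl, 20 μg Chl/mL, 1 min light). DCBQ/DBMIB were replaced by 200 μM SiMo plus 10 μM DCMU. Rates are in μequiv e-/h mg Chl, relative to control, three replicates.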

[13] = target: Photosystem II protein D1 (Spinacia oleracea) (UniProt P69560); test: Inhibition of uncoupled photosystem II electron transport and partial reactions in Spinacia oleracea (spinach) leaves assessed as electron transport rate from water to DCPIP at 100 uM measured per mg of chlorophyll relative to untreated control; design: scale not given: the % may be the effect or the level left
Lolium perenne [14] = test: Inhibition of photosynthetic efficiency in Lolium perenne (perennial ryegrass) at 200 uM measured 24 to 72 hr post compound application; format: functional
In short: (§4)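 Greenhouse L. perenne sprayed 18 days after emergence (20 mM DMSO stock diluted into 0.05% Tween-20; vehicle-sprayed controls). Leaves dark-adapted 15 min, then excited with 3000 μmol photons m-2 s-1 red light (650 nm) from three LEDs. OJIP transients recorded at room temperature with a Handy PEA. PI(abs) and other parameters are shown on radar plots normalized to control.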

[15] = target: Photosystem II protein D1 (Spinacia oleracea) (UniProt P69560); test: Inhibition of uncoupled photosystem II electron transport and partial reactions in Spinacia oleracea (spinach) leaves assessed as electron transport rate from water to SiMo at 100 uM measured per mg of chlorophyll relative to untreated control; design: scale not given: the % may be the effect or the level left; in short: as §3
[16] = target: Photosystem II protein D1 (Spinacia oleracea) (UniProt P69560); test: Inhibition of uncoupled photosystem II electron transport and partial reactions in Spinacia oleracea (spinach) leaves assessed as electron transport rate from water to DCBQ at 50 uM measured per mg of chlorophyll relative to untreated control; design: scale not given: the % may be the effect or the level left
In short: (§5)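 Uncoupled PSII water-to-DCBQ rate: 3 mL of 100 mM sorbitol, 10 mM KCl, 5 mM MgCl2, 0.5 mM KCN, 15 mM tricine-KOH pH 8.0, with 100 μM DCBQ, 1 μM DBMIB, 6 mM NH4Cl and chloroplasts at 20 μg Chl/mL, illuminated 1 min. Rates are in μequiv e-/h mg Chl, percent of control, three replicates.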

Spinacia oleracea [17] = test: Inhibition of phosphorylating noncyclic electron transport from water to MV in Spinacia oleracea (spinach) leaves chloroplasts up to 300 uM using Clark type electrode system based method; format: functional
In short: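 Clark-electrode measurement of water-to-MV electron flow in the basal medium (sorbitol, KCl, MgCl2, 0.5 mM KCN, 50 μM MV, 15 mM tricine-KOH pH 8.0; 20 μg Chl/mL; 1 min light), with 1 mM ADP and 3 mM KH2PO4 added.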

Lolium perenne [18] = test: Effect on biomass production in Lolium perenne (perennial ryegrass) assessed as plant dry weight at 100 uM measured 14 days post compound application relative to untreated control; format: functional
In short: (§6)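 Greenhouse-grown plants (pots, watered daily, 25 to 30 °C) of similar size, sprayed at 15 (P. ixocarpa) or 18 (L. perenne) days after emergence. Compound taken from a 20 mM DMSO stock into aqueous 0.05% w/v Tween-20; controls were sprayed with water containing the same DMSO and Tween-20. Plants harvested at ground level, oven-dried at 65 °C to constant weight, then weighed.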

Lolium perenne [19] = test: Effect on biomass production in Lolium perenne (perennial ryegrass) assessed as plant dry weight at 200 uM measured 14 days post compound application relative to untreated control; format: functional; in short: as §6
[20] = target: Photosystem II protein D1 (Spinacia oleracea) (UniProt P69560); test: Inhibition of uncoupled photosystem II electron transport and partial reactions in Spinacia oleracea (spinach) leaves assessed as electron transport rate from water to DCBQ at 100 uM measured per mg of chlorophyll relative to untreated control; design: scale not given: the % may be the effect or the level left; in short: as §5
Physalis ixocarpa [21] = test: Inhibition of photosynthetic efficiency in Physalis ixocarpa intact leaves assessed as reduction in PI(abs) level at 200 uM measured 48 hr post compound application; format: functional; in short: as §2
Physalis ixocarpa [22] = test: Effect on biomass production in Physalis ixocarpa assessed as plant dry weight at 100 uM measured 14 days post compound application relative to untreated control; format: functional; in short: as §6
Physalis ixocarpa [23] = test: Inhibition of photosynthetic efficiency in Physalis ixocarpa intact leaves assessed as reduction in PI(abs) level at 100 uM measured 48 hr post compound application; format: functional; in short: as §2
[24] = target: Photosystem II protein D1 (Spinacia oleracea) (UniProt P69560); test: Inhibition of uncoupled photosystem II electron transport and partial reactions in Spinacia oleracea (spinach) leaves assessed as electron transport rate from water to DCBQ at 300 uM measured per mg of chlorophyll relative to untreated control; design: scale not given: the % may be the effect or the level left; in short: as §5
[25] = target: Photosystem II protein D1 (Spinacia oleracea) (UniProt P69560); test: Inhibition of uncoupled photosystem II electron transport and partial reactions in Spinacia oleracea (spinach) leaves assessed as electron transport rate from water to SiMo at 300 uM measured per mg of chlorophyll relative to untreated control; design: scale not given: the % may be the effect or the level left; in short: as §3
Physalis ixocarpa [26] = test: Inhibition of photosynthetic efficiency in Physalis ixocarpa intact leaves assessed as reduction in PI(abs) level at 100 uM measured 72 hr post compound application; format: functional; in short: as §2
Physalis ixocarpa [27] = test: Inhibition of photosynthetic efficiency in Physalis ixocarpa intact leaves assessed as loss of K-bands at 200 uM measured 72 hr post compound application; format: functional, organism-based; in short: as §2
[28] = target: Photosystem II protein D1 (Spinacia oleracea) (UniProt P69560); test: Inhibition of uncoupled photosystem II electron transport and partial reactions in Spinacia oleracea (spinach) leaves assessed as electron transport rate from water to DCPIP at 200 uM measured per mg of chlorophyll relative to untreated control; design: scale not given: the % may be the effect or the level left
[29] = target: Photosystem II protein D1 (Spinacia oleracea) (UniProt P69560); test: Inhibition of uncoupled photosystem II electron transport and partial reactions in Spinacia oleracea (spinach) leaves assessed as electron transport rate from water to SiMo at 50 uM measured per mg of chlorophyll relative to untreated control; design: scale not given: the % may be the effect or the level left; in short: as §3
Lolium perenne [30] = test: Inhibition of photosynthetic efficiency in Lolium perenne (perennial ryegrass) at 100 uM measured 24 hr post compound application; format: functional; in short: as §4
Lolium perenne [31] = test: Inhibition of photosynthetic efficiency in Lolium perenne (perennial ryegrass) at 100 uM measured 72 hr post compound application; format: functional; in short: as §4
Physalis ixocarpa [32] = test: Effect on biomass production in Physalis ixocarpa assessed as plant dry weight at 200 uM measured 14 days post compound application relative to untreated control; format: functional; in short: as §6
Spinacia oleracea [33] = test: Increase in Magnesium-transporting ATPase activity in Spinacia oleracea (spinach) leaves chloroplasts thylakoids at 300 uM; in short: as §1
Spinacia oleracea [34] = test: Increase in Magnesium-transporting ATPase activity in Spinacia oleracea (spinach) leaves chloroplasts thylakoids at 200 uM; in short: as §1
[35] = target: Photosystem II protein D1 (Spinacia oleracea) (UniProt P69560); test: Inhibition of uncoupled photosystem II electron transport and partial reactions in Spinacia oleracea (spinach) leaves assessed as electron transport rate from water to DCBQ at 200 uM measured per mg of chlorophyll relative to untreated control; design: scale not given: the % may be the effect or the level left; in short: as §5
Lolium perenne [36] = test: Inhibition of photosynthetic efficiency in Lolium perenne (perennial ryegrass) at 100 uM measured 48 hr post compound application; format: functional, organism-based; in short: as §4
Spinacia oleracea [37] = test: Increase in Magnesium-transporting ATPase activity in Spinacia oleracea (spinach) leaves chloroplasts thylakoids at 100 uM; in short: as §1

## C[C@H]1C(=O)CC[C@@H]2[C@]1(C)CC[C@H]1[C@@]2(C)CC[C@@]2(C)[C@@H]3C[C@](C)(CO)CC[C@]3(C)CC[C@]12C
Spinacia oleracea [1]
  inhibition: inactive

## Cl.N
Spinacia oleracea [2]
  Activity: 234%
Spinacia oleracea [3]
  Activity: 252%
Spinacia oleracea [4]
  Activity: 128%

## C[C@H]1C(=O)CC[C@@H]2[C@]1(C)CC[C@H]1[C@@]2(C)CC[C@@]2(C)[C@@H]3CC(C)(C)CC[C@]3(CO)CC[C@]12C [CANOPHYLLOL]
Physalis ixocarpa [5]
  inhibition: inactive
Spinacia oleracea [6]
  inhibition: Active
[7]
  Activity: 100%
Physalis ixocarpa [8]
  Activity: 10%
Spinacia oleracea [9]
  inhibition: Active
Spinacia oleracea [10]
  Activity: Active
[11]
  Activity: 105%
[12]
  Activity: 10%
[13]
  Activity: 108%
Lolium perenne [14]
  inhibition: inactive
[15]
  Activity: 20%
[16]
  Activity: 89%
Spinacia oleracea [17]
  inhibition: Active
Lolium perenne [18]
  Activity: 117.1%
Lolium perenne [19]
  Activity: 140.3%
[20]
  Activity: 68%
Physalis ixocarpa [21]
  inhibition at 200 µM: 10%
Physalis ixocarpa [22]
  Activity: 81.5%
Physalis ixocarpa [23]
  inhibition at 100 µM: 10%
[24]
  Activity: 44%
[25]
  Activity: 0%
Physalis ixocarpa [26]
  inhibition at 100 µM: 25%
Physalis ixocarpa [27]
  inhibition: Active
[28]
  Activity: 95%
[29]
  Activity: 60%
Lolium perenne [30]
  inhibition at 100 µM: 50%
Lolium perenne [31]
  inhibition at 100 µM: 15%
Spinacia oleracea [1]; read-out: I50
  pIC50: 3.91
Physalis ixocarpa [32]
  Activity: 99%
Spinacia oleracea [33]
  Activity: 126%
Spinacia oleracea [34]
  Activity: 116%
[35]
  Activity: 50%
Lolium perenne [36]
  inhibition: inactive
Spinacia oleracea [37]
  Activity: 110%
